Screens from PubChem.
UCH37 inh: blocks the human deubiquitinase UCH37; Q9Y5K5; purified proteasome/UCH37, Ub-AMC cleavage fluorescence; inhibition, % (no concentration beside the values); 0.33% of 330,000 active; AID 588478;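 active = mean inhibition over replicate wells above about 20%, limit read from the data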;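 also: 0% = compound-free wells with enzyme and 100% = wells lacking proteasome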
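Material: human UCH37 enzyme supplied as purified proteasome complex / Amount: 0.15 nM proteasome as dispensed / Buffer or medium: pH 7.4 Tris-HCl (50 mM) with ovalbumin, ATP-MgCl2, DTT / Times: preincubation 30 min, reaction 25 min, room temperature / Technique: AMC fluorescence from Ub-AMC cleavage, excitation 355 nm, emission 460 nm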
NALP1 inh: inhibitors of NALP1 inflammasome in yeast; inhibition, % at 10 µM; S. cerevisiae NALP1/ASC/caspase-1 growth, X-gal OD620, 72 h; 0.61% of 280,000 active; in the data active = inhibition mostly above about 24%, no sharp cut-off; inactive = mostly below about 32%
ALR H2O2 inh: human ALR oxidase inhibition via reduced H2O2; P55789; purified ALR, DTT oxidation, H2O2 HRP-luminol luminescence; inhibition, % (no concentration beside the values); 3.8% of 290,000 active;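 active = mean replicate inhibition above about 79%, with every replicate also reaching it, limit read from the data; inconclusive = only one of the two criteria met; inactive = mean below limit and not every replicate reaching it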
Target sequence (P55789 whole entry, looked up): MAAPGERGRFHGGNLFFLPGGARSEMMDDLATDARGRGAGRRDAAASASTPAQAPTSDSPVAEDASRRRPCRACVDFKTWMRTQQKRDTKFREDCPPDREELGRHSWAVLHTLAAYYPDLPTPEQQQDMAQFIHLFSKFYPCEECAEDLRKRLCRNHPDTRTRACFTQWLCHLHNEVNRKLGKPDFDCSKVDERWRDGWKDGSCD
NALP3 yeast inh: NALP3 inhibition in yeast; inhibition, % at 10 µM; Yeast reconstituted NLRP3/ASC/caspase-1, beta-gal luminescence, 24 h; AID 2825; 0.39% of 330,000 active;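 active = inhibition of 50% or more; inactive = inhibition below 50%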;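 also: plate controls were induced DMSO wells for no effect and uninduced yeast grown without galactose for full effect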
ATG4B inhibitor: blocks human ATG4B protease cleavage of LC3 substrate. ATG4B cleavage of LC3-PLA2, NBD-HPC fluorescence, 1 h. Q9Y4P1. 0.51% of 340,000 active. inhibition, % at 8.33 µM; in the data active = inhibition above about 40%
Target sequence (Q9Y4P1 whole entry, looked up): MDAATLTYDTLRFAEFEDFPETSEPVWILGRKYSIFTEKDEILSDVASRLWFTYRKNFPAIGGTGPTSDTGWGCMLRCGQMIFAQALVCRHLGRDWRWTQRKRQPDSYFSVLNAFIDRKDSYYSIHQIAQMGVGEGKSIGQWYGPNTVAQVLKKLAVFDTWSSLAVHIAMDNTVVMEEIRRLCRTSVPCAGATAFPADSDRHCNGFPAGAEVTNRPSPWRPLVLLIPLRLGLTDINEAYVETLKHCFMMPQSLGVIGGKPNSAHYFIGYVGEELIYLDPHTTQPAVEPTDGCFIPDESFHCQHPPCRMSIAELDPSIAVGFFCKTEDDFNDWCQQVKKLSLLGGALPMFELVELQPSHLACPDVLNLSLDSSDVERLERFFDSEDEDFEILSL
Calb FLC: affects C. albicans growth with fluconazole | C. albicans CaCi-2 + fluconazole, Alamar Blue growth, 48 h | growth inhibition, % (no concentration beside the values) | 0.57% of 300,000 active;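 active = growth inhibition above about 58% in most replicates, limit read from the data, passing the limit was not always enough; inconclusive = exactly half the replicates above a set limit; inactive = most replicates below a set limit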;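 also: all wells also contain fluconazole at 8 µg/ml as a sub-toxic cotreatment; 0% = median of DMSO wells and 100% = median of geldanamycin control wells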
ATG4B conf: confirmation of human ATG4B inhibitors; ATG4B protease fluorescent substrate cleavage assay; AID 504757; shares compounds with ATG4B inhibitor; 92% of 320 active; inhibition, % at 8.33 µM; in the data active = inhibition above about 39%
PLA2 counter: PLA2 (human) inhibition in ATG4B counter-screen. shares compounds with ATG4B inhibitor. 66% of 1,600 active. purified PLA2, NBD-C6-HPC fluorescence, 45 min. inhibition, % at 8.33 µM. AID 588402; in the data active = inhibition above about 50%
Numbers without * were called inactive; ? = inconclusive; · = not tested or not shown. Shown are actives, neighbours in structure and some others; about 4.8% of the full set was active somewhere.

SMILES	UCH37 inh	NALP1 inh	ALR H2O2 inh	NALP3 yeast inh	ATG4B inhibitor	Calb FLC	PLA2 counter	others
COc1cc(Cl)c(C)cc1N1C(=O)CN(Cc2ccccc2)C1=S	6	4	0	22	52*	1	69*
CC(=O)SC1CC(=O)N(c2c(C)cccc2C)C1=O (configuration not stated)	3	·	·	21	-2	2	·
CCOC(=O)c1sc(-c2ccccc2)cc1NC(=O)Nc1ccccc1	-8	28	·	·	41*	1	37	ATG4B conf=83*
O=C(CNCCC1=CCCCC1)Nc1ccccc1N1CCCCC1	9	-31	-16	-13	49*	-14	53*
O=C(c1cccs1)N(Cc1ccco1)c1nc(-c2ccc(F)cc2)cs1	6	-56	0	-6	42*	14	56*
O=c1[nH]c(Nc2ccccc2)cc2ccccc12	-27	3	6	-2	40	17	-6	ATG4B conf=75*
COC(=O)c1cccc(NC(=S)Nc2cccc(Cl)c2Cl)c1	4	25	4	-13	44*	0	48
NS(=O)(=O)c1ccc(NC(=S)NC2CCCC2)cc1	-1	4	8	-3	-4	-2	·
CC(C)=CCc1c(O)ccc2c1OC(c1ccc(O)c(O)c1)CC2=O (configuration not stated)	1	-17	?	23	-15	-17	·
Cc1nn(-c2ccccc2)c(N)c1N=Nc1cccc(S(=O)(=O)N2CCOCC2)c1	11	·	-14	18	44*	-3	50
O=C(O)c1ccc(C[n+]2c(-c3ccccc3)csc2Nc2ccccc2)cc1	1	5	32	1	42*	4	17	ATG4B conf=84*
O=C(CSc1ncccn1)NN=Cc1ccc2c(c1)OCO2	-1	·	·	·	·	·	·
Cc1sc(NC(=O)c2ccc(F)cc2)c(CN2CCCCCC2)c1C	-11	29	-3	11	22	22	·
O=C(NCCC1=CCCCC1)Nc1ccc2nsnc2c1	-40	2	-26	35	46*	-12	50
COc1cc([N+](=O)[O-])cc(C=NNC(=O)C(O)(c2ccccc2)c2ccccc2)c1O	12	·	·	·	·	·	·
CC1(C)Cc2c(sc(N=CN3CCCCCC3)c2C#N)C(C)(C)N1	1	·	·	·	·	·	·
COC(=O)c1cn(NC(=O)C2CCC(C)CC2)c(=O)c2ccccc12 (configuration not stated)	-1	12	-2	36	-9	-20	·
Cc1ccc(-c2nc(N)n(C(=O)Cc3ccccc3)n2)cc1	4	7	-3	8	-6	34	·
Cc1ccccc1CSc1nnc(-c2cccs2)n1Cc1ccco1	2	4	1	-28	78*	25	75*
C[C@H]1c2cccc(O)c2C(O)=C2C(=O)[C@]3(O)C(O)=C(C(N)=O)C(=O)[C@@H](N(C)C)[C@@H]3[C@@H](O)[C@@H]21	2	-15	-4	19	40*	·	1	ATG4B conf=66*
Cc1ccc(Oc2cc(NC(=O)CCCn3nc([N+](=O)[O-])c(Cl)c3C)cc([N+](=O)[O-])c2)cc1	6	24	-7	17	89*	27	92*
O=C(NN=Cc1ccco1)c1cccc(N2Cc3ccccc3C2)c1	3	·	·	·	·	·	·
c1ccc(CSc2nnc3c(n2)OC(c2ccco2)Nc2ccccc2-3)cc1 (configuration not stated)	4	14	20	6	42*	-2	8	ATG4B conf=96*
O=C(CNC1CCCCCC1)Nc1ccccc1N1CCCCC1	5	11	7	7	46*	-23	53*
Cc1cc(C)c(NC(=O)COC(=O)c2ccc([N+](=O)[O-])s2)c(C)c1	4	26	-15	-4	-14	-1	·
SMILES	UCH37 inh	NALP1 inh	ALR H2O2 inh	NALP3 yeast inh	ATG4B inhibitor	Calb FLC	PLA2 counter	others
Nc1nn(-c2ccccc2)c(N)c1N=Nc1ccccc1F	9	43	1	39	70*	-1	72*
N=C1SC(c2ccccc2)C(=O)N1c1ncc(Cc2ccccc2)s1 (configuration not stated)	1	9	35	9	56*	4	24
Cc1cc(C)n2nc(C(=O)NN=Cc3ccccc3Cl)nc2n1	4	·	·	·	·	·	·
CCc1c(O)c(C(C)=NO)c(=O)n(-c2ccccc2)c1-c1ccccc1	3	·	·	·	·	·	·
Cc1[nH]n(-c2ccccc2)c(=O)c1C(c1ccc(C(=O)O)cc1)c1c(C)[nH]n(-c2ccccc2)c1=O	8	20	18	6	6	-10	·
Cc1csc(=NN=Cc2ccc(O)cc2)n1Cc1ccco1	1	·	·	·	·	·	·
O=[N+]([O-])c1cccc(S(=O)(=O)Nc2nc3ccccc3nc2Nc2cccc(S(=O)(=O)N3CCCCC3)c2)c1	8	27	·	·	46*	26	50
CCc1ccccc1N1CCN(S(=O)(=O)c2cc(OC)ccc2OC)CC1	3	28	-54	-21	57*	4	52*
C(=Nc1ncnc2sccc12)NOCc1ccccc1	0	·	·	·	·	·	·
CCOc1cc(C=NN=C(N)N)ccc1OCc1ccc(Cl)cc1	2	·	·	·	·	·	·
CCn1c2ccccc2c2cc(C=NNC(=O)c3cc(O)cc(O)c3)ccc21	-194	·	·	·	·	·	·
Cc1csc(NC(=O)CSc2nnnn2C)n1	2	-84	-4	-4	1	64	·
Cc1cccc(C(=O)NCCc2nnc(SCC(=O)Nc3nc(C)cs3)n2C)c1	-3	14	2	7	6	-2	·
Cc1cc(Cl)ccc1NC(=O)CCC(=O)NN=Cc1cccnc1	5	·	·	·	·	·	·
COc1cc(C=NNC(=O)COc2ccc([N+](=O)[O-])cc2)ccc1OCC(=O)N1CCOCC1	1	·	·	·	·	·	·
CCCn1c(NC(=O)c2cccc(S(=O)(=O)N3CCCC3)c2)nc2ccccc21	-11	3	-4	10	40	-6	57*
O=C(COc1ccc2c(c1)CCC2)NCc1ccc(Cl)cc1	2	28	-27	39	8	29	·
C=CCn1c(-c2oc3nc(-c4ccccc4)cc(-c4ccccc4)c3c2N)n[nH]c1=S	-10	23	6	5	42*	-8	35	ATG4B conf=70*
Cc1ccsc1CN1CC(=O)N(c2c(C)cccc2C)C1=S	1	4	-17	29	85*	-6	93*
O=c1c2ccccc2nc2c3ccccc3c(Cl)nn12	-8	0	·	·	·	-22	·
